Data from ChEMBL document CHEMBL3227950, “Ames test of 1-(X-phenyl)-3,3-dialkyltriazenes. A quantitative structure-activity study” (J Med Chem, 1979).

System: Salmonella typhimurium
Assay: Mutagenicity in Salmonella typhimurium strain TA92 assessed as number of bacterial revertants after 2 days by Ames test in presence of rat liver S9 fraction
Assay type: toxicity, organism-based
Conditions: salmonella enterica subsp. enterica serovar typhimurium, s9, 48 h
Method in brief: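 S. typhimurium TA92 (hisG46, pKM101) grown 12-16 h at 37 °C in nutrient broth (~10⁹ cells/mL). S-9 from livers of Aroclor 1254-induced female Sprague-Dawley rats (500 mg/kg ip, 5 days before sacrifice). Compound in Me₂SO, bacteria and S-9 mix preincubated 20 min at 30 °C, then plated in histidine/biotin top agar and incubated 2 days at 37 °C. Revertants were hand counted, with spontaneous control revertants subtracted. Triplicates were run. The end point was 30 revertants/10⁸ bacteria, interpolated to give log 1/C.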

SMILES | log(1/C)
CC(=O)c1ccc(/N=N/N(C)C)cc1 | 4.47
C=CCN(C)/N=N/c1ccc(C(N)=O)cc1 | 4.16
CN(C)/N=N/c1[nH]cnc1C(N)=O [DACARBAZINE] | 3
CN(C)/N=N/c1ccc(NC(N)=O)cc1 | 5.59
CN(C)/N=N/c1cccc(C(N)=O)c1 | 3.51
Cc1ccc(/N=N/N(C)C)cc1 | 7
CN(C)/N=N/c1cc(C#N)cc(C#N)c1 | 3.46
Cc1cccc(/N=N/N(C)C)c1 | 6.44
CCCCN(C)/N=N/c1ccc(C(N)=O)cc1 | 5.41
CN(C)/N=N/c1ccc(Cl)cc1 | 6.48
CC(=O)Nc1ccc(/N=N/N(C)C)cc1 | 5.83
CN(C)/N=N/c1ccccc1 | 5.32
CN(C)/N=N/c1ccc(-c2ccccc2)cc1 | 7.67
CN(C)/N=N/c1ccc(S(N)(=O)=O)cc1 | 3.49
CN(C)/N=N/c1cccc(NC(N)=O)c1 | 4.19
CN(C)/N=N/c1ccc(C(N)=O)cc1 | 4.04
COc1cc2c(c3oc(=O)c4c(c13)CCC4=O)[C@@H]1C=CO[C@@H]1O2 [AFLATOXIN] | 9.48
CN(/N=N/c1ccc(C(N)=O)cc1)C(C)(C)C | 3.83
CN(C)/N=N/c1ccc(C(F)(F)F)cc1 | 5.99
CN(C)/N=N/c1ccc(C#N)cc1 | 4.43
